Measurements as given in article PMC3528315 (The FASEB Journal, 2013).
Entries after “also recorded” stand apart in the source; their conditions may differ. Where two headings read alike, the source gives them in different places.

What was measured:
DA rats with EAE [1] = experiment: EAE treatment with mSUV-encapsulated MBP peptides, disease scores; format: in vivo, Dark Agouti (DA) rats; conditions: for disease course / therapeutic effect in words: 6 daily s.c. injections from d 7 after EAE induction, mean disease score; for delta: ranking of overall difference in MDS from the placebo group: ascending series, placebo = empty mSUV
DA rats with EAE [2] = experiment: EAE treatment with p1 as such or encapsulated in SUV / mSUV; format: in vivo, Dark Agouti (DA) rats; conditions: s.c.; mean disease score vs no treatment; p1 n=8, p1 SUV n=10, p1 mSUV n=9
DA rats = conditions: cited from earlier work
[3] = test system: circulating polyclonal anti-MBP Abs from DA rats; format: binding; conditions: SPR; DA rats immunized with MBP63–81
IL-2 = experiment: Immunostaining of spinal cord for IL-2; format: in vivo, DA rats; conditions: immunohistochemistry
How it was run: (§1)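 EAE DA rats with symptoms got single daily subcutaneous injections of liposome formulations, reference drug or placebo for 6 d and were followed for 28 d. Spinal cords were fixed, dehydrated and paraffin-embedded, and sections were immunostained for IL-2, IFNγ or BDNF per the antibody makers' protocols. Scoring was blinded, against nonimmunized rats and untreated EAE rats.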

[4] = test system: regulatory Th2 cells; BDNF expression; conditions: cited from earlier work
IFNγ = experiment: Immunostaining of spinal cord for IFNγ; format: in vivo, DA rats; conditions: immunohistochemistry
How it was run: as §1

[5] = test system: Spinal cords of DA rats with EAE; experiment: Spinal cord histology, gliosis and demyelination; format: in vivo, Dark Agouti (DA) rats
How it was run: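 Symptomatic EAE DA rats were dosed subcutaneously once daily for 6 d and followed for 28 d. Paraffin-embedded spinal cord sections were stained with hematoxylin–eosin and luxol fast blue and scored blind on 0–3 scales. Gliosis grades were mild (5–10 cells/focus), moderate (10–50 cells/focus) and severe (>50 cells/focus), and demyelination ran from none (0) to severe (3).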

[6] = test system: autoAbs to full-length MBP; experiment: Serum anti-MBP autoAbs; format: in vivo, DA rats; conditions: ELISA, vs control/placebo group
How it was run: (§2)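 Wells were coated overnight at 4°C with MBP or Trx-fused MBP peptides (10 μg/ml, 100 mM carbonate/bicarbonate, pH 9.0) and blocked with 2% BSA for 1 h at 37°C. Rat sera were diluted 100- to 50,000-fold in PBS-Tween/0.5% BSA, with 5 USP units/ml heparin for MBP, and incubated 1 h at 37°C. HRP anti-rat (1:4000, 1 h, 37°C) and TMB followed, with a phosphoric acid stop and OD₄₅₀ read-out.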

BDNF = experiment: Immunostaining of CNS / spinal cord for BDNF; format: in vivo, DA rats; conditions: immunohistochemistry, vs placebo
How it was run: as §1

[7] = test system: autoAbs to MBP epitope 146–170; experiment: Serum autoAbs; format: in vivo, DA rats; conditions: ELISA, vs control/placebo group
How it was run: as §2

[8] = test system: autoAbs to MBP epitope 81–103; experiment: Serum autoAbs; format: in vivo, DA rats; conditions: ELISA, vs control/placebo group
How it was run: as §2

Substance: p1: immunodominant MBP peptide MBP46–62, as such (without liposomes) (FGEADANQNNGTSSQDT; UniProt P02686 46-62, looked up, fragment)
- disease course / therapeutic effect in words (DA rats with EAE [1]): no therapeutic effect; also recorded: no detectable therapeutic activity
- delta: ranking of overall difference in MDS from the placebo group (DA rats with EAE [1]): p1 ≪ p2 mSUV ≈ p3 mSUV < p1 mSUV ≈ Copaxone < p123 mSUV
- therapeutic effect on EAE (DA rats with EAE [2]): no detectable therapeutic effect

Substance: GPBP68–88: fragment of the guinea pig myelin basic protein (HYGSLPQKSQRSQDENPVVHF; UniProt P25188 68-88, looked up, fragment)
- capability to induce EAE in DA rats (DA rats): slightly

Substance: MDHARHGFLPRH
- binding of autoAbs [3]: not detected

Substance: GPBP62–84: fragment of the guinea pig myelin basic protein (HAARTTHYGSLPQKSQRSQDENP; UniProt P25188 62-84, looked up, fragment)
- capability to induce EAE in DA rats (DA rats): capable to induce EAE in DA rats

Substance: MBP62–75: major encephalitogenic peptide in DA rats (WLKQSRSPLPSHAR; UniProt P02688 62-75, looked up, fragment)
- immunodominance of encephalitogenic peptide in DA rats (DA rats): not immunodominant

Substance: glatiramer acetate [Copaxone]
- median maximum disease score vs placebo (DA rats with EAE [1]; 6 daily s.c. injections from d 7, Wilcoxon test, P < 0.05): significantly differed from the placebo group
- disease course / therapeutic effect in words (DA rats with EAE [1]): significantly suppressed protracted EAE
- delta: ranking of overall difference in MDS from the placebo group (DA rats with EAE [1]): p1 ≪ p2 mSUV ≈ p3 mSUV < p1 mSUV ≈ Copaxone < p123 mSUV
- IL-2 in spinal cord (IL-2): significantly down-regulated
- induction of regulatory Th2 cells, cytokines and BDNF [4]: known to stimulate BDNF expression
- induction of regulatory Th2 cells, cytokines and BDNF ([4]; listed as glatiramer acetate): induces the population of regulatory Th2 cells to become capable of crossing the BBB and producing anti-inflammatory cytokines IL-4, IL-6, IL-10, and brain-derived neurotrophic factor
- IFNγ in spinal cord (IFNγ): significantly down-regulated
- degree of demyelination, luxol fast blue staining [5]: reduced
- serum concentration of autoAbs to full-length MBP [6]: significant decrease
- BDNF in CNS (BDNF): enhanced production of BDNF
- serum autoAbs to MBP epitope 146–170 [7]: down-regulated
- serum autoAbs to MBP epitope 81–103 [8]: down-regulated
